Assay results published in publication PMC12217349 (Scientific Reports, 2025).

What was measured:
[1] = system: bone marrow collagen fibrosis; settings: myelofibrosis patients treated for 9 months; cited from earlier work
[2] = system: myocardial infarction (MI) mouse model; test: Myocardial infarction; type: in vivo, Male C57BL/6J mice; settings: MI mice; daily oral gavage 28 days; SNT-5382 14 mg/kg, losartan 15 mg/kg
Outline: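 Male C57BL/6J mice, 10–11 weeks, were anaesthetised with ketamine 100 mg/kg and xylazine 10 mg/kg under ventilation. The left coronary artery was permanently ligated; shams had no occlusion. Mice with fractional shortening of 10–40% at 24 h were included. Daily oral gavage for 4 weeks: test compound 14 mg/kg (free base), losartan 15 mg/kg or water vehicle; blinded.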

[3] = system: LOXL2; settings: cited from earlier work

NCc1cc(Oc2cccc(C(=O)N3C[C@@H](O)[C@H](F)C3)c2)nc(C(F)(F)F)c1 [GB2064]
patients with reduced bone marrow collagen fibrosis grade [1]: 60%

CCCCc1nc(Cl)c(CO)n1Cc1ccc(-c2ccccc2-c2nn[nH]n2)cc1 [losartan, Losartan]
hypertrophy: left ventricular end-systolic diameter (LVESD) [2]: no significant effect

B1: simtuzumab: an allosteric LOXL2 selective antibody (antibody, chains of the INN, looked up, V domains shown)
VH: QVQLVQSGAEVKKPGASVKVSCKASGYAFTYYLIEWVRQAPGQGLEWIGVINPGSGGTNYNEKFKGRATITADKSTSTAYMELSSLRSEDTAVYFCARNWMNFDYWGQGTTVTVSS
VL: DIVMTQTPLSLSVTPGQPASISCRSSKSLLHSNGNTYLYWFLQKPGQSPQFLIYRMSNLASGVPDRFSGSGSGTDFTLKISRVEAEDVGVYYCMQHLEYPYTFGGGTKVEIK
inhibition of LOXL2 enzymatic activity [3]: did not inhibit the enzymatic activity of LOXL2
